From ChEMBL document CHEMBL5365533, “DNA major versus minor groove occupancy of monomeric and dimeric crystal violet derivatives. Toward structural correlations” (Bioorg Med Chem, 2023)
Calls of active or inactive are those of the source. No cut-off for these calls is given here.

Legend:
Calf thymus DNA [1] = assay: Binding affinity to calf thymus DNA in Tris-HCl buffer at pH 7.0 assessed as change in enthalpy at 100 uM by isothermal titration […] analysis; format: nucleic-acid assay; conditions: Bos taurus
Outline: (§1)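 ITC of CT DNA (100 μM/bp in cell) titrated with ligand (100 μM in syringe), 10 mM Tris-HCl pH 7.0; 25 injections of 10 μL at 30 °C, or for one ligand 50 injections of 5 μL at 27 °C. Buffer-into-DNA heats subtracted; single-site model gives K, N, ΔH and ΔS.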

Calf thymus DNA [2] = assay: Ratio of Kapp for displacement of ethidium bromide from calf thymus DNA/EtBr complex to Kapp for displacement of ethidium bromide from calf thymus DNA/EtBr in presence of netropsin; format: nucleic-acid assay; conditions: Bos taurus
Outline: (§2)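 Fluorescence titration of CT DNA (1.0 μM/bp) plus ethidium (0.5 μM), with or without netropsin or methyl green (0.5 μM each), against increasing ligand in 10 mM Tris-HCl pH 7.0. Excitation 520 nm, emission 590 nm, read after 3 min equilibration. C50 is the concentration giving 50% fluorescence loss; Kapp = 9.5×10^6 M⁻¹ × C_ethidium/C50.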

[3] = Binding affinity to DDD hairpin DNA (unknown origin) assessed as binding constant at 100 uM by ITC analysis
Outline: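 Isothermal titration calorimetry of DDD hairpin (10 μM in cell) titrated with ligand (100 μM in syringe), 10 mM Tris-HCl pH 7.0, 30 °C; 25 injections of 10 μL. Heats of dilution subtracted; single-site binding model fitted; K averaged from triplicate experiments.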

Calf thymus DNA [4] = assay: Binding affinity to calf thymus DNA in Tris-HCl buffer at pH 7.0 assessed as minimal change in viscosity at 2 to 26 uM incubated for 30 mins by Ostwald viscometer analysis; format: nucleic-acid assay; conditions: Bos taurus, dose 2-26 µM
Outline: (§3)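 Ostwald viscometer at 23.0 ± 1 °C. CT DNA held at 300 μM/bp in 10 mM Tris-HCl pH 7.0 with ligand or ethidium at 0–26 μM, incubated 30 min before timing flow. (η/η0)^1/3 plotted against [ligand]/[DNA]; three replicates, SD shown.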

Calf thymus DNA [5] = assay: Binding affinity to calf thymus DNA in Tris-HCl buffer at pH 7.0 assessed as change in entropy at 100 uM by isothermal titration […] analysis; format: nucleic-acid assay; conditions: Bos taurus; outline: as §1
Calf thymus DNA [6] = assay: Binding affinity to calf thymus DNA in Tris-HCl buffer at pH 7.0 assessed as differential groove occupancy at 100 uM by ITC analysis; format: nucleic-acid assay; conditions: Bos taurus; outline: as §1
AT rich DNA = assay: Displacement of Ethidium bromide from AT3 (5'-ATATAT-3') hairpin DNA (unknown origin)/EtBr complex assessed as binding constant by crystal violet staining based analysis; format: nucleic-acid assay
Calf thymus DNA [7] = assay: Binding affinity to calf thymus DNA assessed as bathochromic shift by UV spectroscopic analysis; format: nucleic-acid assay; conditions: Bos taurus
Outline: (§4)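 UV titration in 10 mM Tris-HCl pH 7.0 with ligand fixed at 5.0 μM and CT DNA:ligand ratios of 0:1, 1:1, 2:1, 5:1, 10:1 and 30:1.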

Calf thymus DNA [8] = assay: Binding affinity to calf thymus DNA assessed as change in melting temperature by UV thermal denaturation assay; format: nucleic-acid assay; conditions: Bos taurus
Outline: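 CT DNA in 10 mM Tris-HCl pH 7.0 at a DNA:ligand ratio of 30:1, in 1 cm quartz cuvettes. Absorbance read every 2 °C from 25 to 95 °C, heating at 1 °C/min. Tm taken from first-derivative plots.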

[9] = Displacement of Ethidium bromide from cMyc (5'-CACGTG-3') hairpin DNA (unknown origin)/EtBr complex assessed as binding constant by crystal violet staining based analysis
[10] = Displacement of Ethidium bromide from NFAT1 (5-GAAAAA-3') hairpin DNA (unknown origin)/EtBr complex assessed as binding constant by crystal violet staining based analysis
Calf thymus DNA [11] = assay: Binding affinity to calf thymus DNA in Tris-HCl buffer at pH 7.0 assessed as lengthening of DNA from intercalation of drug incubated for 30 mins by Ostwald viscometer analysis; format: nucleic-acid assay; conditions: Bos taurus; outline: as §3
DNA [12] = assay: Displacement of Ethidium bromide from A5T5 (5'-GGGAAAAATTTTTCCCCC-3') DNA (unknown origin)/EtBr complex assessed as decrease in initial absorbance of DNA by crystal violet staining based analysis; format: nucleic-acid assay
Calf thymus DNA [13] = assay: Binding affinity to calf thymus DNA in Tris-HCl buffer at pH 7.0 assessed as rigidification of DNA from intercalation of drug incubated for 30 mins by Ostwald viscometer analysis; format: nucleic-acid assay; conditions: Bos taurus; outline: as §3
Calf thymus DNA [14] = assay: Ratio of Kapp for displacement of ethidium bromide from calf thymus DNA/EtBr complex to Kapp for displacement of ethidium bromide from calf thymus DNA/EtBr in presence of methyl green; format: nucleic-acid assay; conditions: Bos taurus; outline: as §2
[15] = Binding affinity to DDD (5-CGAATT-3') hairpin DNA (unknown origin) assessed as binding constant by isothermal titration calorimetry
Calf thymus DNA [16] = assay: Binding affinity to calf thymus DNA assessed as hypochromic shift by UV spectroscopic analysis; format: nucleic-acid assay; conditions: Bos taurus; outline: as §4
[17] = Displacement of Ethidium bromide from G5C5 (5'-AAAGGGGG-CCCCCTTT-3') DNA (unknown origin)/EtBr complex assessed as decrease in initial absorbance of DNA by crystal violet staining based analysis
[18] = Displacement of Ethidium bromide from STAT6 (5'-TCCTAG-3') hairpin DNA (unknown origin)/EtBr complex assessed as binding constant by crystal violet staining based analysis
[19] = Binding affinity to DDD hairpin DNA (unknown origin) in Tris-HCl buffer at pH 5.0 assessed as negative induced CD bands formation at 310nm at 1 mM incubated for 5 mins by CD spectra analysis
Outline: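 Ligand (1 mM stock) added in small aliquots to DDD hairpin (8.8 μM) in 10 mM Tris-HCl pH 5.0; mixed by inversion and incubated 5 min at 20 °C. CD recorded 215–350 nm in 0.5 nm steps as the average of three scans.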

DNA [20] = assay: Displacement of Ethidium bromide from (AT)5 (5'-GGGATATA-TATATCCC-3') DNA (unknown origin)/EtBr complex assessed as decrease in initial absorbance of DNA by crystal violet staining based analysis; format: nucleic-acid assay

With `Cc1cc(N(C)C)cc(C)c1C(=C1C=CC(=[N+](C)C)C=C1)c1ccc(N(C)C)cc1` the deltaH (Calf thymus DNA [1]) was 29.7 kcal/mol, the Ratio (Calf thymus DNA [2]) was 1.3 and the K [3] was 14.6 10^5/M. The Activity (Calf thymus DNA [4]) was “Dose-Dependent Effect”, the deltaS (Calf thymus DNA [5]) was 0.122 kcal/mol and the Activity (Calf thymus DNA [6]) was “Active”. For the same molecule, the K (AT rich DNA) was 0.21 10^5/M, the Activity (Calf thymus DNA [7]) was “Active” and the ΔTm (Calf thymus DNA [8]) was 2.8 °C. For the same molecule, the K [9] was 1.26e+06 M⁻¹, the K [10] was 0.19 10^5/M and the Activity (Calf thymus DNA [11]) was “Active”. For the same molecule, the C50 (DNA [12]) was 1.86 µM, the Activity (Calf thymus DNA [13]) was “Active” and the Ratio (Calf thymus DNA [14]) was greater than 8. The K [15] was 14.6 10^5/M, the Activity (Calf thymus DNA [16]) was “Active” and the C50 [17] was 2.05 µM. The K [18] was 1.06 10^5/M, the Activity [19] was “Active” and the C50 (DNA [20]) was 1.57 µM.
